Results on 9 molecules are retold here after ChEMBL document CHEMBL1133803, “Design and synthesis of irreversible depsipeptidyl human rhinovirus 3C protease inhibitors” (Bioorg Med Chem Lett, 2001).

Series [1] deals with HeLa. In words: Anti viral activity against human rhinovirus (HRV) in H1HeLa cells. The class given is functional, cell-based.
In another series the test system is Human rhinovirus sp. Kind of series: Enzyme inhibition against Human Rhinovirus 3C protease was determined. The class given is functional.
The test system of series [2] is HeLa. Kind of series: Cytotoxicity against uninfected H1HeLa cells. Format: functional. The following applies: Homo sapiens.
Series [3] in a line: Metabolism after 30 min of incubation with human liver microsomes in the presence of cofactor […] (2.0 mM) at a concentration of 25 uM. Format: ADME. The settings on record: read-out: Metabolism. On the technique in general: Liver microsomes are vesicles of endoplasmic reticulum, rich in cytochrome P450 enzymes.
Series [4] is described as follows: Metabolism after 30 min of incubation with human liver microsomes in the absence of cofactor […] (2.0 mM) at a concentration of 25 uM. Format: ADME. The settings on record: read-out: Metabolism. The method in brief: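 Compound incubated for 30 min with human liver microsomes (1.0 mg/mL), with or without NADPH. An aliquot was precipitated with acetonitrile, then analysed by reverse-phase HPLC at rt using a gradient of CH3CN/CH3OH/0.01% TFA (pH 3.5 adjusted with NEt3), from 5:20:75 to 60:20:20 over 20 min, held 10 min, 1.0 mL/min. Result expressed as % metabolism.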

With `CCOC(=O)/C=C/[C@H](CCC(N)=O)NC(=O)[C@@H](CC(=O)[C@@H](NC(=O)c1cc(C)on1)C(C)C)Cc1ccc(F)cc1`, a half-maximal response in the series with HeLa [1] (EC50) required 100 nM. The “K obs / 1” value in the series on Human rhinovirus sp. stood at 240000 M⁻¹ s⁻¹. In the series with HeLa [2], the half-maximal cytotoxic concentration (CC50) (commonly the concentration at which the toxic effect on the cells reaches its halfway point) was over 100000 nM.
As for `CCOC(=O)/C=C/[C@H](CCC(N)=O)NC(=O)[C@H](Cc1ccc(F)cc1)NC(=O)[C@@H](NC(=O)SC1CCCC1)C(C)C`, the concentration giving a half-maximal response (EC50) – broadly, the concentration giving half of the maximal effect – in the series with HeLa [1] turned out to be 190 nM. For the same molecule, the “K obs / 1” value in the series on Human rhinovirus sp. was 59900 M⁻¹ s⁻¹. Also, the CC50 in the series on HeLa [2] was over 100000 nM.
As for `CCOC(=O)/C=C/[C@H](C[C@@H]1CCNC1=O)NC(=O)[C@H](Cc1ccc(F)cc1)NC(=O)[C@@H](NC(=O)c1cc(C)on1)C(C)C`, the midpoint of the response in the series on HeLa [1], the EC50, lay at 10 nM. The metabolised at 0.5 h, 25 µM stood at 22% in series [3] and 7% in series [4]. Also, the “K obs / 1” value with Human rhinovirus sp. was determined as 1500000 M⁻¹ s⁻¹. In addition, the CC50 in the series on HeLa [2] is over 100000 nM.
The corresponding values for `CCOC(=O)/C=C/[C@H](C[C@@H]1CCNC1=O)NC(=O)[C@H](Cc1ccc(F)cc1)OC(=O)[C@@H](NC(=O)c1cc(C)on1)C(C)C` are 7 nM, 67%, 44%, 270000 M⁻¹ s⁻¹ and over 100000 nM.
In the series with HeLa [1], `CCOC(=O)/C=C/[C@H](CCC(N)=O)NC(=O)[C@H](Cc1ccc(F)cc1)NC(=O)[C@@H](NC(=O)c1cc(C)on1)C(C)C` showed an EC50 of 420 nM. The “K obs / 1” value in the series on Human rhinovirus sp. stood at 248000 M⁻¹ s⁻¹. In addition, the CC50 with HeLa [2] is over 100000 nM.
The molecule `CCOC(=O)/C=C/[C@H](CCC(N)=O)NC(=O)[C@@H](CC(=O)[C@@H](NC(=O)SC1CCCC1)C(C)C)Cc1ccc(F)cc1` displayed an EC50 with HeLa [1] of 20 nM. For the same molecule, in the series with Human rhinovirus sp., the “K obs / 1” value turned out to be 293000 M⁻¹ s⁻¹. Besides, in the series on HeLa [2], the half-maximal cytotoxic concentration (CC50) is over 100000 nM.
The corresponding values for `CCOC(=O)/C=C/[C@H](CCC(N)=O)NC(=O)[C@H](Cc1ccc(F)cc1)OC(=O)[C@@H](NC(=O)SC1CCCC1)C(C)C` are 1000 nM, 99800 M⁻¹ s⁻¹ and over 10000 nM.
`CCOC(=O)/C=C/[C@H](CCC(N)=O)NC(=O)[C@H](Cc1ccc(F)cc1)OC(=O)[C@@H](NC(=O)c1cc(C)on1)C(C)C` yielded a concentration for a half-maximal effect (EC50) with HeLa [1] of 100 nM. Moreover, in the series with Human rhinovirus sp., the “K obs / 1” value came out at 68400 M⁻¹ s⁻¹. In the series with HeLa [2], this molecule displayed a CC50 of over 10000 nM.
In the series on HeLa [1], `CCOC(=O)/C=C/[C@H](C[C@@H]1CCNC1=O)NC(=O)[C@@H](CC(=O)[C@@H](NC(=O)c1cc(C)on1)C(C)C)Cc1ccc(F)cc1` [RUPINTRIVIR] gave a half-maximal effective concentration (EC50) of 5 nM. Further, the values for the metabolised at 0.5 h, 25 µM in series [3] and in series [4] were 50% and 27%, respectively. For the same molecule, in the series on Human rhinovirus sp., the “K obs / 1” value stood at 1090000 M⁻¹ s⁻¹. In the series with HeLa [2], this molecule returned a CC50 of over 100000 nM.
